# The M2OR odorant receptor database
# Where a chain is given by its changes, count along the chain named.
# Columns and labels:
# Conditions in all cases: stereoisomer not certain
# Or10j5 (Mus musculus) = target: T1, Or10j5 (Mus musculus) (UniProt Q62007)
# T1 sequence (whole entry): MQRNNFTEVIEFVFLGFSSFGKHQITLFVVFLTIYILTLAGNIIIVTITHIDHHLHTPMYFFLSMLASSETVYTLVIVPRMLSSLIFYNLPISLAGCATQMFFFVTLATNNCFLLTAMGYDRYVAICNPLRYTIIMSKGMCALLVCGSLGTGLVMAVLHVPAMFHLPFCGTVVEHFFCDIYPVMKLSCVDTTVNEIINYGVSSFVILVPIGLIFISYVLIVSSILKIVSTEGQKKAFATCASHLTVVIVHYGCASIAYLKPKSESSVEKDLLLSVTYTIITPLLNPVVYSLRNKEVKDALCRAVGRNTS
# How it was run: (§1)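 Assay methods differ from source to source, frequently being transient luciferase assays in mammalian cell lines. For each receptor–molecule pair, the label responsive (active) applies when the original authors judged the measured signal statistically different from baseline, and non-responsive (inactive) applies otherwise.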
# Or1m1 (Mus musculus) = target: T2, Or1m1 (Mus musculus) (UniProt Q8VFM9)
# T2 sequence (whole entry): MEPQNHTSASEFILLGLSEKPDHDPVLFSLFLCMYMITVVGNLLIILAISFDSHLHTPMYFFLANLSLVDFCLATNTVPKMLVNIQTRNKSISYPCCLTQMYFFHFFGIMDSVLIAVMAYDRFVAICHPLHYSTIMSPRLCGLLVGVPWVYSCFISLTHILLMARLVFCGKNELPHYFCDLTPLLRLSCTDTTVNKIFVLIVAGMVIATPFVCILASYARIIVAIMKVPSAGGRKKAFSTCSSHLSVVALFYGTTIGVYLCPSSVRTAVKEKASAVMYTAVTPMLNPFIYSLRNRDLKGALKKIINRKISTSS
# How it was run: as §1
# Or2c1 (Mus musculus) = target: T3, Or2c1 (Mus musculus) (UniProt P23275)
# T3 sequence (whole entry): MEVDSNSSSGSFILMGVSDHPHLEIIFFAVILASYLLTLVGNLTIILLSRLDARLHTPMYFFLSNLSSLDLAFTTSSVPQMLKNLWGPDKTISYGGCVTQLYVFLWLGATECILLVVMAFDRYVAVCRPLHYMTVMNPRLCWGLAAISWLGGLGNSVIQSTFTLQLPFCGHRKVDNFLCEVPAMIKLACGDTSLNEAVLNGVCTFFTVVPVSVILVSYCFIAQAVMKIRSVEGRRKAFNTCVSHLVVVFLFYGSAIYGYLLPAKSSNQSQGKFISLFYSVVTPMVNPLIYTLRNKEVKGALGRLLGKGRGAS
# How it was run: as §1
# Or5ar1 (Mus musculus) = target: T4, Or5ar1 (Mus musculus) (UniProt Q8VGS3)
# T4 sequence (whole entry): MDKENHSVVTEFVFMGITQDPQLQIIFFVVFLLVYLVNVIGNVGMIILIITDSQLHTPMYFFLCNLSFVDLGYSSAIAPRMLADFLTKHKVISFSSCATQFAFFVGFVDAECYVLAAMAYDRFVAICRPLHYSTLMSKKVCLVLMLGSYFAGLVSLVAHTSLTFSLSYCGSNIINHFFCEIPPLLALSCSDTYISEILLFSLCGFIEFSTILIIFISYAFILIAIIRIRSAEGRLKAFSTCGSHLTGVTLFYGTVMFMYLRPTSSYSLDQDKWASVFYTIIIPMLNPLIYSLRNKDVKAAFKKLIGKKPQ
# How it was run: as §1
# OR9Q1 (Homo sapiens) = target: T5, OR9Q1 (Homo sapiens) (UniProt Q8NGQ5)
# T5 sequence (whole entry): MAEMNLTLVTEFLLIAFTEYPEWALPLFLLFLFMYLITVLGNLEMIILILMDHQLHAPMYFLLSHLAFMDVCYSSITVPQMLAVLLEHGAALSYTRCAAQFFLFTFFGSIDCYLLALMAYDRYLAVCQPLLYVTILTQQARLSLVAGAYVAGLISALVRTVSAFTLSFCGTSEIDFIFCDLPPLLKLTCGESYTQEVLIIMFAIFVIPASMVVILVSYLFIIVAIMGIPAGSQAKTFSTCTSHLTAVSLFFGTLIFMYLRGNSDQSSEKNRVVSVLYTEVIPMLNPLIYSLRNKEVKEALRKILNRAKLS
# How it was run: as §1
# OR9Q1 A83T = test system: T6, OR9Q1 A83T
# T6 sequence (whole entry): T5 sequence (whole entry) with A83T
# How it was run: as §1
# OR9Q2 (Homo sapiens) = target: T7, OR9Q2 (Homo sapiens) (UniProt Q8NGE9)
# T7 sequence (whole entry): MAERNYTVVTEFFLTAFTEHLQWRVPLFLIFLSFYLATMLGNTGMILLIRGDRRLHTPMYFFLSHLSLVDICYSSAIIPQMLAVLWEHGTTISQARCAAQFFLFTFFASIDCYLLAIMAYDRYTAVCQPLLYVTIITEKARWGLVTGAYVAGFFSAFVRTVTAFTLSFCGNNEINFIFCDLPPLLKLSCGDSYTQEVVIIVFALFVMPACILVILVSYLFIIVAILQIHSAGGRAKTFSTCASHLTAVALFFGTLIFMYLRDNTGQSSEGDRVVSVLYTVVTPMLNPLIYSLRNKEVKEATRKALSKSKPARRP
# How it was run: as §1
# OR9Q2 C179R = test system: T8, OR9Q2 C179R
# T8 sequence (whole entry): T7 sequence (whole entry) with C179R
# How it was run: as §1
# Or5an6 (Mus musculus) = target: T9, Or5an6 (Mus musculus) (UniProt Q8VFV4)
# T9 sequence (whole entry): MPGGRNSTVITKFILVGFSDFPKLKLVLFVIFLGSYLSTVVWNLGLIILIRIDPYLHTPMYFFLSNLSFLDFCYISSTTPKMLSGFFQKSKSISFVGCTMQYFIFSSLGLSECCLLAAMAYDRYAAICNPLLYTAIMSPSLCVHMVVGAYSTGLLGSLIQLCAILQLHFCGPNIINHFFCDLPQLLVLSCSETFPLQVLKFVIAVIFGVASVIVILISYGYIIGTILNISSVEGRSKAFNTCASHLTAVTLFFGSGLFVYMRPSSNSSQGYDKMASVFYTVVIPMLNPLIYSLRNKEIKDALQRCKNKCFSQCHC
# How it was run: as §1
structure (smiles),measurement,setting,value
CCCCC(=O)O,odorant receptor agonist call,Or10j5 (Mus musculus),inactive
same,odorant receptor agonist call,Or1m1 (Mus musculus),inactive
same,odorant receptor agonist call,Or2c1 (Mus musculus),inactive
same,odorant receptor agonist call,Or5ar1 (Mus musculus),inactive
O=C(O)CCCCCCCCCCBr,odorant receptor agonist call,Or10j5 (Mus musculus),inactive
CC1=C(O)C(=O)C(C)O1 (stereo not drawn),odorant receptor agonist call,OR9Q1 (Homo sapiens),inactive
same,odorant receptor agonist call,OR9Q1 A83T,inactive
same,odorant receptor agonist call,OR9Q2 (Homo sapiens),inactive
same,odorant receptor agonist call,OR9Q2 C179R,inactive
CCCCCCCCCCCO,odorant receptor agonist call,Or10j5 (Mus musculus),inactive
same,odorant receptor agonist call,Or1m1 (Mus musculus),inactive
same,odorant receptor agonist call,Or5ar1 (Mus musculus),inactive
CC1CCCCCCCCCCCCC(=O)C1 (stereo not drawn),odorant receptor agonist call,OR9Q1 (Homo sapiens),inactive
same,odorant receptor agonist call,OR9Q2 (Homo sapiens),inactive
same,odorant receptor agonist call,Or5an6 (Mus musculus),active
O=C(O)CCCBr,odorant receptor agonist call,Or10j5 (Mus musculus),inactive
CC(=O)c1c(C)c([N+](=O)[O-])c(C(C)(C)C)c([N+](=O)[O-])c1C,odorant receptor agonist call,OR9Q1 (Homo sapiens),inactive
same,odorant receptor agonist call,OR9Q2 (Homo sapiens),inactive
same,odorant receptor agonist call,Or5an6 (Mus musculus),active
CCCCCCCO,odorant receptor agonist call,Or10j5 (Mus musculus),inactive
same,odorant receptor agonist call,Or1m1 (Mus musculus),inactive
same,odorant receptor agonist call,Or2c1 (Mus musculus),inactive
same,odorant receptor agonist call,Or5ar1 (Mus musculus),inactive
O=C(O)CCCCCC(=O)O,odorant receptor agonist call,Or10j5 (Mus musculus),inactive
O=C(O)CCCCCCCCCCCBr,odorant receptor agonist call,Or10j5 (Mus musculus),inactive
CCCCOC(=O)CCC,odorant receptor agonist call,Or10j5 (Mus musculus),inactive
CCCCCC(S)C(C)CO (stereo not drawn),odorant receptor agonist call,OR9Q1 (Homo sapiens),inactive
same,odorant receptor agonist call,OR9Q2 (Homo sapiens),inactive
CCCCCCOC(C)=O,odorant receptor agonist call,Or1m1 (Mus musculus),inactive
same,odorant receptor agonist call,Or2c1 (Mus musculus),inactive
same,odorant receptor agonist call,Or5ar1 (Mus musculus),inactive
CCCC(=O)C(C)=O,odorant receptor agonist call,Or1m1 (Mus musculus),inactive
same,odorant receptor agonist call,Or2c1 (Mus musculus),active
same,odorant receptor agonist call,Or5ar1 (Mus musculus),inactive
CCCCCCCC(=O)[O-].[H+],odorant receptor agonist call,Or10j5 (Mus musculus),active
same,odorant receptor agonist call,Or2c1 (Mus musculus),active
same,odorant receptor agonist call,Or5ar1 (Mus musculus),inactive
CCC(=O)C(=O)CC,odorant receptor agonist call,Or1m1 (Mus musculus),inactive
same,odorant receptor agonist call,Or2c1 (Mus musculus),active
same,odorant receptor agonist call,Or5ar1 (Mus musculus),inactive
CCCCCC=O,odorant receptor agonist call,Or1m1 (Mus musculus),inactive
same,odorant receptor agonist call,Or2c1 (Mus musculus),inactive
same,odorant receptor agonist call,Or5ar1 (Mus musculus),inactive
